TDP2 inh – human TDP2 enzyme inhibitors, primary screen, biochemical, epi absorbance, recombinant enzyme | Tyrosyl-DNA phosphodiesterase 2 (Homo sapiens), O95551 | T5PNP hydrolysis, p-nitrophenol absorbance 415 nm | inhibition, % at 12.8 µM | 370,000 tested, 0.34% active;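 active = inhibition above the mean of all tested compounds plus 3 SD, set per campaign, cut at about 25% in these data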;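 note: 0% = DMSO with enzyme and 100% = buffer with substrate but no TDP2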
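Assay system: Recombinant human TDP2 | Quantity: 120 nM TDP2 per well | Incubation: 2 h at 37 °C | Signal: Epi absorbance | Evaluation: Percent inhibition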
Apaf1 inhib – inhibitors of human Apaf-1 apoptosome, primary screen, biochemical, DEVD-Rh110 fluorescence, uHTS. reconstituted apoptosome caspase-3 activity. 330,000 tested, 0.71% active. AID 489030, 2010. inhibition, % at 20 µM. Apoptotic protease-activating factor 1 (Homo sapiens), O14727; active = inhibition of at least 40% at 20 µM;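 note: plate controls were DMSO wells for no effect and DEVD-CHO caspase inhibitor wells for full effect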
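Assay system – apoptosome proteins · Medium – Hepes buffer, pH 7.5 · Also added – cytochrome c with DEVD-Rh110 · Timing – 30 min compound preincubation, 50 min activation, room temperature · Detection – Rh110 fluorescence, excitation 480 nm, emission 540 nm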
TCR CD3 inh – inhibitors of human TCR-CD3 interaction, primary screen, biochemical, fluorescence, TAMRA-labeled TCR probe; T-cell receptor (TCR); inhibition, % at 9.4 µM; 360,000 tested, 0.37% active; AID 651800, 2012;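 note: recombinant mutant TCR 2C K166C tagged with TAMRA read by polarization; 0% = receptor in buffer alone and 100% = receptor with positive control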
PAD4 inh – human PAD4 inhibitors, primary screen, biochemical, fluorescence polarization, 1536-well format; 330,000 tested, 0.41% active; inhibition, % at 6.36 µM; recombinant PAD4, RCA probe fluorescence polarization;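 active = percent inhibition above a cutoff equal to the mean of all tested compounds plus 3 SD, cut at about 15% in these data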;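 note: 0% = PAD4 with RCA probe and DMSO and 100% = probe without PAD4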
SIAE inh – human SIAE inhibitors, primary screen, biochemical, fluorescence polarization, FP-Rh probe, 1536-well HTS; Sialate O-acetylesterase (Homo sapiens), Q9HAT2; SIAE FP-Rh probe binding; inhibition, % at 9.66 µM; 370,000 tested, 0.69% active; AID 1053197, 2014;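 active = inhibition above a cutoff: mean of compounds within the control limits plus 3 SD of those, cut at about 17% in these data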;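 note: 0% = plate median of compound wells and 100% = probe without SIAE protein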
Target sequence (Q9HAT2 whole entry, looked up): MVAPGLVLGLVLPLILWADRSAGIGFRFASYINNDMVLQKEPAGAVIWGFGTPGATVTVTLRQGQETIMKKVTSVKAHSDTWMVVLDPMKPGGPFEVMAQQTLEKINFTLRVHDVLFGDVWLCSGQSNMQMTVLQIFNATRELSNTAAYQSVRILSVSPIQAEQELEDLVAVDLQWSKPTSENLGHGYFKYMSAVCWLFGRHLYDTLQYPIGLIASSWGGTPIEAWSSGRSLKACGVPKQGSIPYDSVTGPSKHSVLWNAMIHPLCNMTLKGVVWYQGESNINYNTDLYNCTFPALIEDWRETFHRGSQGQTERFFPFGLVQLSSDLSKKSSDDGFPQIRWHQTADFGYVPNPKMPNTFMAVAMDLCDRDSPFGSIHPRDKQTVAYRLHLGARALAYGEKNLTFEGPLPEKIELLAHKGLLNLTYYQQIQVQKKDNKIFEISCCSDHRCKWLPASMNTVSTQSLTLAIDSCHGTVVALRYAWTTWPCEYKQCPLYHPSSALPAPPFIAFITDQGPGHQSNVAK
GSTO1 inh – inhibitors of recombinant GSTO1, primary screen, counter-screen for RBBP9 inhibitor project, biochemical, fluorescence polarization; inhibition, % at 5.96 µM; activity-based probe fluorescence polarization; 300,000 tested, 1.1% active; Glutathione S-transferase omega-1 (Homo sapiens), P78417; AID 1974, 2009;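 active = inhibition above the campaign mean inhibition plus 3 SD, cut at about 35% in these data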;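 note: 0% = GSTO1-1 with DMSO and 100% = wells lacking GSTO1-1 enzyme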
BSA TAMRA ctr – compounds interfering with TAMRA-BSA probe, counter-screen for TCR-CD3 interaction inhibitor project, biochemical, fluorescence, TAMRA-labeled BSA. shares compounds with TCR CD3 inh. TAMRA-labeled BSA probe fluorescence counterscreen. inhibition, % at 9.4 µM. 1,200 tested, 10% active; in the data active = inhibition above about 23%;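 note: 0% = buffer low control and 100% = reference high control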
TCR-CD3 conf – TCR-CD3 interaction inhibitors, retest, confirmation, biochemical, fluorescence, TAMRA-labeled TCR probe | shares compounds with TCR CD3 inh | TAMRA-labeled TCR probe fluorescence binding assay | inhibition, % at 9.4 µM | 1,200 tested, 48% active | AID 652036, 2013
* hit, by the source's call; x = no result shown. Only some compounds are listed: those with a hit (about 2.4% of all), similar ones and a draw of the others. Cut-off read from the data, not from the text of the source, unless noted: active = inhibition above about 19%; inactive = the rest.

SMILES | TDP2 inh | Apaf1 inhib | TCR CD3 inh | PAD4 inh | SIAE inh | GSTO1 inh | BSA TAMRA ctr | TCR-CD3 conf
N#CC1(c2ccc(NC(=O)c3ccccc3F)cc2)CCCC1 | -11 | -3 | 1 | 0 | -8 | -4 | x | x
O=C(O)c1cc(Cl)ccc1-c1ccc(/C=C/c2cc(C(F)(F)F)[nH]c(=O)n2)o1 | 0 | 3 | 19* | 2 | -5 | -8 | 2 | 3
Cc1cccc(/C=N\NC(=O)c2ccc(Cl)cc2)c1O | -19 | -1 | 34* | -2 | -16 | -15 | -10 | 22*
C/C(=N\NC(=O)c1ccc(CN2CCc3ccccc3C2)cc1)c1ccccc1O | -10 | 13 | 25* | 3 | -3 | -3 | -11 | 18
Oc1c(Cl)c(Cl)c2ncccc2c1Cl | -9 | x | -6 | x | 2 | x | x | x
Cc1cc2cc(CNC(=O)c3ccc(S(=O)(=O)N4CCCC4)cc3)ccc2n1C | 7 | 16 | 70* | 15 | 26* | 5 | 3 | 0
N#Cc1nc(-c2ccccc2Cl)oc1NCC1CCCO1 (stereo not given) | -12 | 9 | 8 | 3 | 1 | 7 | x | x
COc1ccc(NC(=O)Nc2ccc3c(c2)C(=O)N([C@H](C)CO)C[C@H](C)[C@@H](CN(C)S(C)(=O)=O)O3)cc1 | 1 | -6 | -16 | 1 | -1 | x | x | x
O=C(CCc1ccccc1)Nc1c(F)cccc1F | 6 | -3 | -2 | -2 | 1 | 4 | x | x
COc1ccccc1NC(=O)C1CCCN1C(=O)NCc1ccccc1 (stereo not given) | 13 | -4 | 5 | 3 | -4 | 1 | x | x
O=C(Nc1ccc(Cl)c(Cl)c1)O/N=C/c1ccncc1 | 0 | 12 | 42* | 0 | -121 | -4 | 10 | 20*
O=C(CCc1ccc(S(=O)(=O)N2CCOCC2)cc1)Nc1cc(Cl)ccc1N1CCOCC1 | 2 | 6 | 21* | -6 | 7 | 5 | 6 | 3
COc1cc(OC)c2c(c1)OC(=O)CC2c1ccc2c(c1)OCO2 (stereo not given) | 2 | 12 | 2 | -6 | 1 | x | x | x
O=C(CSc1nc2ccccc2c(=O)n1-c1ccc(F)c(Cl)c1)Nc1cccc(S(=O)(=O)N2CCOCC2)c1 | 10 | 13 | 22* | 0 | -57 | -8 | 7 | 19*
O=C(NCC1CCCO1)c1cccc(NC(=O)c2ccccc2)c1 (stereo not given) | 13 | -4 | 7 | -1 | 6 | 1 | x | x
COc1ccc(C(=O)NC(=S)NNC(=O)c2cccnc2)cc1 | 3 | -1 | 24* | -1 | 5 | 12 | -1 | 18
N#Cc1c(SCC(=O)Nc2nc3ccccc3s2)sc2c(O)cc(=O)[nH]c12 | -2 | -12 | 19* | -18 | -42 | x | -14 | 15
CCn1c(C)nc2cc(C(=O)NNC(=S)NC(=O)c3ccccc3)ccc21 | 3 | 5 | 34* | -4 | 2 | 9 | -6 | 28*
Cc1cccc(COc2ccccc2C(=O)N(C)CC(=O)Nc2cccc(F)c2)c1 | -11 | 30 | -8 | 4 | -10 | x | x | x
CC(C)Cc1nc2sc3c(=O)[nH]cnc3c2c2c1CCCC2 | -2 | 19 | 20* | -6 | 2 | 10 | 5 | 7
O=C(CSc1ncn[nH]1)Nc1nc(-c2ccccc2)cs1 | 5 | 9 | -7 | 2 | -3 | -2 | x | x
CC(=O)N1CCCN(Cc2cn(-c3cc(C)ccc3C)nc2-c2ccccc2)CC1 | 1 | -21 | -5 | 0 | 15 | 8 | x | x
CCCOc1cccc(/C=N/NC(=O)c2csc(C)c2C)c1 | -11 | 19 | 4 | 3 | 2 | -7 | x | x
Cc1cc(/C=N/NC(N)=S)c(O)c(/C=N/NC(N)=S)c1 | -1 | -29 | 25* | 3 | 13 | -3 | 1 | 15
Cc1ccc(Cn2ccsc2=NC(=O)COC(=O)c2ccc(NC(=O)CC#N)cc2)cc1 | 6 | 10 | 27* | -17 | -14 | -76 | 8 | 6
SMILES | TDP2 inh | Apaf1 inhib | TCR CD3 inh | PAD4 inh | SIAE inh | GSTO1 inh | BSA TAMRA ctr | TCR-CD3 conf
O=C(Nc1ccccc1F)c1ccc(Cn2cc(Cl)cn2)cc1 | -5 | 2 | 11 | 2 | -8 | -4 | x | x
O=C(NNC(=O)c1ccc2ccccc2c1O)c1ccccc1Cl | -9 | -5 | 29* | -1 | 15 | 10 | -5 | 35*
COc1cc(O)c(/C=N/NC(=O)c2ccncc2)c(OC)c1[N+](=O)[O-] | -6 | -6 | 19* | -3 | 2 | 13 | 0 | 31*
Cc1ccc2nc(CSc3nc(C)ccc3C#N)[nH]c2c1 | 7 | -8 | -8 | -2 | 6 | -2 | x | x
Cc1c(OCc2nn[nH]n2)ccc2c3c(c(=O)oc12)CCC(C)C3 (stereo not given) | 10 | 7 | -1 | 1 | -7 | -13 | x | x
Cc1ccc(/C=N/Nc2ccc(Cl)nn2)cc1 | 5 | -27 | 0 | -2 | 1 | -4 | x | x
COc1cccc(-c2nnc3sc(-c4ccc(C)cc4)nn23)c1 | x | 19 | x | -6 | x | -9 | x | x
Cc1nc2nc[nH]n2c(=O)c1CCOC(=O)c1ccccc1F | -2 | 2 | -2 | -3 | -4 | -5 | x | x
CCn1c(SCC(=O)c2ccc(O)c(O)c2)nnc1-c1ccccc1OC | -3 | 8 | 29* | -2 | 5 | 30 | -1 | 31*
Cc1ccccc1C(=O)NNC(=S)NC(=O)c1cccnc1 | -7 | -3 | 26* | 0 | 0 | 0 | -3 | 20*
O=C(COC(=O)c1cc([N+](=O)[O-])ccc1N1CCCC1)Nc1ccccc1OC(F)F | -10 | 14 | -2 | x | -8 | x | x | x
O=C(CNC(=O)c1ccc(Cl)cc1)OCN1C(=O)c2ccccc2C1=O | -6 | -2 | 3 | 2 | 1 | x | x | x
CCOc1ccc(CCNC(=O)c2ccc(C)c(N3CCCC3=O)c2)cc1OCC | -2 | 6 | 8 | -1 | -1 | 5 | x | x
CC1(C)CC2CC(C)(CN2S(=O)(=O)c2ccc(C(=O)Nc3cccc(S(=O)(=O)N4CCOCC4)c3)cc2)C1 (stereo not given) | -4 | -1 | 35* | 0 | -92 | -28 | 5 | 29*
CCn1c(CSc2nc3ccccc3s2)nnc1SCC(=O)c1ccc(O)c(O)c1 | -1 | -7 | 23* | 2 | -6 | 29 | -18 | 29*
